# Bridge positions count the residues as written; N and C are the ends. Square brackets hold non-standard residues; d marks the D form. Peptide text beside a SMILES is read from it. * marks the point of attachment. X1 = CC[C@H](C)CCCCC(=O)*; Dab = NCC[C@H](N)C(=O)O
# What was measured:
# [1] = system: E. coli ATCC 25922; assay: MIC, broth microdilution; assay type: cell-based; conditions: LB + 0.3 mM ZnSO4, 37 °C, 18 h, median of min. triplicates
# Procedure, shortened: (§1)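 Strains from glycerol stocks were grown overnight on blood agar at 37 °C. Single colonies went into TSB and grew to OD600 0.5, then were diluted 100-fold in LB + 0.3 mM ZnSO4 to 10^6 CFU/mL. Two-fold serial dilutions of test compound were made in triplicate in the same medium and mixed 1:1 with inoculum. Plates ran 18 h at 37 °C at 600 rpm. MIC was the median of at least triplicates, read visually.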
# [2] = system: B. subtilis 168; assay: Membrane fluidity, DiIC12 staining; assay type: cell-based; conditions: 5 × MIC, DiIC12, 0.3 mM ZnSO4, 30 °C, 0 to 60 min
# Procedure, shortened: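 B. subtilis 168 overnight cultures were diluted 1:200 into LB containing 1% DMSO and 2 µg/mL DiIC12. At OD600 0.3 cells were washed in dye-free medium and given 0.3 mM ZnSO4, then treated at 5× MIC, with daptomycin as positive control. Incubation was at 30 °C and 850 rpm, sampling at 0–60 min for fluorescence microscopy on agarose slides. Representative of three independent experiments.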
# [3] = system: E. faecium E7319 (vanA); assay: MIC, broth microdilution; assay type: cell-based; conditions: LB + 0.3 mM ZnSO4
# Procedure, shortened: as §1
# [4] = system: E. faecium E1679 (vanA); assay: MIC, broth microdilution; assay type: cell-based; conditions: LB + 0.3 mM ZnSO4
# Procedure, shortened: as §1
# [5] = system: E. faecium E2297 (vanA); assay: MIC, broth microdilution; assay type: cell-based; conditions: LB + 0.3 mM ZnSO4
# Procedure, shortened: as §1
# [6] = system: E. faecium E0013 (vanA); assay: MIC, broth microdilution; assay type: cell-based; conditions: LB + 0.3 mM ZnSO4
# Procedure, shortened: as §1
# [7] = system: E. faecium E0321 (vanA); assay: MIC, broth microdilution; assay type: cell-based; conditions: LB + 0.3 mM ZnSO4
# Procedure, shortened: as §1
# [8] = system: E. faecium E0745 (vanA); assay: MIC, broth microdilution; assay type: cell-based; conditions: LB + 0.3 mM ZnSO4
# Procedure, shortened: as §1
# [9] = system: E. faecium E2373 (vanA); assay: MIC, broth microdilution; assay type: cell-based; conditions: LB + 0.3 mM ZnSO4
# Procedure, shortened: as §1
# [10] = system: E. faecium E7413 (vanA); assay: MIC, broth microdilution; assay type: cell-based; conditions: LB + 0.3 mM ZnSO4
# Procedure, shortened: as §1
# [11] = system: E. faecium E155 (vanA); assay: MIC, broth microdilution; assay type: cell-based, Enterococcus faecium
# Procedure, shortened: as §1
# [12] = system: E. faecium E6016 (vanA); assay: MIC, broth microdilution; assay type: cell-based; conditions: LB + 0.3 mM ZnSO4
# Procedure, shortened: as §1
# [13] = system: E. faecium E0333 (vanA); assay: MIC, broth microdilution; assay type: cell-based; conditions: LB + 0.3 mM ZnSO4
# Procedure, shortened: as §1
# [14] = system: E. faecium E7312 (vanA); assay: MIC, broth microdilution; assay type: cell-based; conditions: LB + 0.3 mM ZnSO4
# Procedure, shortened: as §1
# [15] = system: E. faecium E0506 (vanA); assay: MIC, broth microdilution; assay type: cell-based; conditions: LB + 0.3 mM ZnSO4
# Procedure, shortened: as §1
# [16] = system: E. faecium E0341 (vanA); assay: MIC, broth microdilution; assay type: cell-based; conditions: LB + 0.3 mM ZnSO4
# Procedure, shortened: as §1
# [17] = system: E. faecium E1763 (vanA); assay: MIC, broth microdilution; assay type: cell-based; conditions: LB + 0.3 mM ZnSO4
# Procedure, shortened: as §1
# [18] = system: E. faecium E1130 (vanA); assay: MIC, broth microdilution; assay type: cell-based; conditions: LB + 0.3 mM ZnSO4
# Procedure, shortened: as §1
# [19] = system: panel of E. faecium clinical isolates carrying the vanA vancomycin resistance gene; assay: MIC50 / MIC90 over the VRE panel; assay type: cell-based
# [20] = system: E. faecium E1441 (vanA); assay: MIC, broth microdilution; assay type: cell-based; conditions: LB + 0.3 mM ZnSO4
# Procedure, shortened: as §1
# [21] = system: E. faecium E0300 (vanA); assay: MIC, broth microdilution; assay type: cell-based; conditions: LB + 0.3 mM ZnSO4
# Procedure, shortened: as §1
# [22] = system: E. faecium E0072 (vanA); assay: MIC, broth microdilution; assay type: cell-based; conditions: LB + 0.3 mM ZnSO4
# Procedure, shortened: as §1
# [23] = degradation product of bacitracin; cited from earlier work
# [24] = calculated over 19 vanA E. faecium clinical isolates, LB + 0.3 mM ZnSO4
molecule,measurement,setting,value
CC[C@H](C)CCCCC(=O)N[C@@H](CCN)C(=O)N[C@H](C(=O)N[C@@H](CCN)C(=O)N[C@H]1CCNC(=O)[C@H]([C@@H](C)O)NC(=O)[C@H](CCN)NC(=O)[C@H](CCN)NC(=O)[C@H](CC(C)C)NC(=O)[C@@H](Cc2ccccc2)NC(=O)[C@H](CCN)NC1=O)[C@@H](C)O [Polymyxin B] (X1-[Dab]T[Dab][Dab][Dab][dF]L[Dab][Dab]T; lactam 4-C (inferred); N-terminus assumed),MIC E. coli ATCC 25922,[1],2 µg/mL
Bacitracin,formation of regions of increased fluidity (RIF),[2],to a much lesser degree
CN[C@H](CC(C)C)C(=O)N[C@H]1C(=O)N[C@@H](CC(N)=O)C(=O)N[C@H]2C(=O)N[C@H]3C(=O)N[C@H](C(=O)N[C@H](C(=O)O)c4cc(O)cc(O)c4-c4cc3ccc4O)[C@H](O)c3ccc(c(Cl)c3)Oc3cc2cc(c3O[C@@H]2O[C@H](CO)[C@@H](O)[C@H](O)[C@H]2O[C@H]2C[C@](C)(N)[C@H](O)[C@H](C)O2)Oc2ccc(cc2Cl)[C@H]1O [Vancomycin],MIC E. faecium E7319 vanA,[3],>64 µg/mL
same,MIC E. faecium E1679 vanA,[4],>64 µg/mL
same,MIC E. faecium E2297 vanA,[5],>64 µg/mL
same,MIC E. faecium E0013 vanA,[6],>64 µg/mL
same,MIC E. faecium E0321 vanA,[7],>64 µg/mL
same,MIC E. faecium E0745 vanA,[8],>64 µg/mL
same,MIC E. faecium E2373 vanA,[9],>64 µg/mL
same,MIC E. faecium E7413 vanA,[10],>64 µg/mL
same,MIC E. faecium E155 vanA,"[11]; LB + 0.3 mM ZnSO4, 37 °C, 18 h, median of min. triplicates",>64 µg/mL
same,MIC E. faecium E155 vanA,"[11]; Table 2, LB + 0.3 mM ZnSO4",>64 µg/mL
same,MIC E. faecium E6016 vanA,[12],>64 µg/mL
same,MIC E. faecium E0333 vanA,[13],>64 µg/mL
same,MIC E. faecium E7312 vanA,[14],>64 µg/mL
same,MIC E. faecium E0506 vanA,[15],>64 µg/mL
same,MIC E. faecium E0341 vanA,[16],>64 µg/mL
same,MIC E. faecium E1763 vanA,[17],>64 µg/mL
same,MIC E. faecium E1130 vanA,[18],>64 µg/mL
same,"MIC for vancomycin, all strains of the vanA VRE selection",[19]; broader selection of VRE strains all carrying the vanA gene,≥ 64 µg/mL
same,MIC50,[19]; [24],>64 µg/mL
same,MIC90,[19]; [24],>64 µg/mL
same,MIC E. faecium E1441 vanA,[20],>64 µg/mL
same,MIC E. faecium E0300 vanA,[21],>64 µg/mL
same,MIC E. faecium E0072 vanA,[22],>64 µg/mL
Bacitracin F,nephrotoxicity,[23],nephrotoxic

# Source: paper PMC11260088 (Proceedings of the National Academy of Sciences of the …, 2024)
